In ChEMBL document CHEMBL3758101, “Synthesis and biological evaluation of fluorinated 1,5-diarylpyrrole-3-alkoxyethyl ether derivatives as selective COX-2 inhibitors endowed with anti-inflammatory activity” (Eur J Med Chem, 2016):
Activity calls are given as the source filed them.

Tests used:
Rattus norvegicus [1] = assay: Antihyperalgesic activity in Sprague-Dawley rat model of carrageenan-induced inflammatory pain assessed as paw pressure threshold at 3 mg/kg, po administered 2 hrs post carrageenan challenge measured after 60 mins by paw pressure test (reference value: 35.4 +/- 3.6 g)
Mus musculus [2] = assay: Antinociceptive activity in CD1 albino mouse model of acetic acid-induced visceral pain assessed as number of writhes at 10 mg/kg, po pretreated for 30 mins before acetic acid challenge measured after 5 mins (reference value: 30.5 +/- 1.7); format: functional
Rattus norvegicus [3] = assay: Antihyperalgesic effect in Sprague-Dawley rat model of monosodium iodoacetate-induced osteoarthritis assessed as withdrawal threshold at 10 mg/kg, ip administered 14 days post MIA challenge measured after 120 mins by paw pressure test (reference value: 39.2 +/- 4 g); format: functional
Method in brief: (§1)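 Male Sprague–Dawley rats (200–250 g). MIA (2 mg/25 µL) was injected into the left tibiotarsal joint on day 0 under 2% isoflurane; controls received 25 µL saline. On day 14 compound or vehicle was given at time 0. Paw pressure threshold (g) was read with an analgesimeter using a blunt conical probe on the dorsal paw at 30, 60, 90 and 120 min. Mean ± s.e.m., 6 rats.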

Mus musculus [4] = assay: Antinociceptive activity in CD1 albino mouse model of acetic acid-induced visceral pain assessed as number of writhes at 10 mg/kg, po pretreated for 60 mins before acetic acid challenge measured after 5 mins (reference value: 32.5 +/- 2.4); format: functional
Rattus norvegicus [5] = assay: Antihyperalgesic effect in Sprague-Dawley rat model of monosodium iodoacetate-induced osteoarthritis assessed as withdrawal threshold at 10 mg/kg, ip administered 14 days post MIA challenge measured after 60 mins by paw pressure test (reference value: 36.1 +/- 3.5 g); format: functional
Method in brief: as §1

HaCaT = assay: Antiproliferative activity against human HaCaT cells at 1 uM after 24 hrs by BrdU incorporation assay; format: functional, cell-based
Method in brief: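 HaCaT human keratinocytes were grown in high-glucose DMEM with 10% FBS and 2 mM L-glutamine at 37 °C and 5% CO2 to 80% confluency. Cells were treated 24 h with compound at 1, 10 or 50 µM (final DMSO ≤0.1%). Proliferation was read by BrdU incorporation as % of DMSO control; three experiments.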

Mus musculus [6] = assay: Antinociceptive activity in CD1 albino mouse model of acetic acid-induced visceral pain assessed as number of writhes at 20 mg/kg, po pretreated for 30 mins before acetic acid challenge measured after 5 mins (reference value: 30.5 +/- 1.7); format: functional
Rattus norvegicus [7] = assay: Antihyperalgesic effect in Sprague-Dawley rat model of monosodium iodoacetate-induced osteoarthritis assessed as withdrawal threshold at 3 mg/kg, ip administered 14 days post MIA challenge measured after 30 mins by paw pressure test (reference value: 37.8 +/- 3.3 g); format: functional
Method in brief: as §1

Rattus norvegicus [8] = assay: Antihyperalgesic effect in Sprague-Dawley rat model of monosodium iodoacetate-induced osteoarthritis assessed as withdrawal threshold at 3 mg/kg, ip administered 14 days post MIA challenge measured after 60 mins by paw pressure test (reference value: 36.1 +/- 3.5 g); format: functional
Method in brief: as §1

Rattus norvegicus [9] = assay: Antihyperalgesic effect in Sprague-Dawley rat model of monosodium iodoacetate-induced osteoarthritis assessed as withdrawal threshold at 10 mg/kg, ip administered 14 days post MIA challenge measured after 90 mins by paw pressure test (reference value: 37.8 +/- 3.1 g); format: functional
Method in brief: as §1

Rattus norvegicus [10] = assay: Antihyperalgesic effect in Sprague-Dawley rat model of monosodium iodoacetate-induced osteoarthritis assessed as withdrawal threshold at 20 mg/kg, ip administered 14 days post MIA challenge measured after 60 mins by paw pressure test (reference value: 36.1 +/- 3.5 g); format: functional
Method in brief: as §1

Cc1c(CCOCCCF)cc(-c2ccc(S(C)(=O)=O)cc2)n1-c1ccc(F)cc1
Activity (Rattus norvegicus [1]): 49.2 g | Activity (Mus musculus [2]): 11.4 | Activity (Rattus norvegicus [3]): 40.6 g | Activity (Mus musculus [4]): 17.7 | Activity (Rattus norvegicus [5]): 51.8 g | Activity (HaCaT): inactive | Activity (Mus musculus [6]): 10.7 | Activity (Rattus norvegicus [7]): 47.9 g | Activity (Rattus norvegicus [8]): 45.4 g | Activity (Rattus norvegicus [9]): 44.3 g | Activity (Rattus norvegicus [10]): 54.5 g
